In ChEMBL document CHEMBL1143581, “Cationic chalcone antibiotics. Design, synthesis, and mechanism of action” (2005):
In brackets after ≈: the same amount, converted by molar mass. Activity calls are given as the source filed them. The rule behind the calls is not given here.

How the values were obtained:
Enterococcus faecium [1] = experiment: Minimum inhibitory concentration against Enterococcus faecium 17501 (vancomycin-resistant clinical isolate); format: functional
Escherichia coli [2] = experiment: Minimum inhibitory concentration against Escherichia coli ATCC 25922; format: functional
Method in brief: (§1)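 Broth microdilution per NCCLS in Mueller-Hinton medium, run in triplicate, with an added uninoculated compound dilution series in case of precipitation. MIC read as the lowest concentration preventing visible growth; reported values are the mean of three experiments.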

Enterococcus faecium [3] = experiment: Minimum inhibitory concentration against Enterococcus faecium […]; format: functional
Staphylococcus aureus [4] = experiment: Minimum inhibitory concentration against Staphylococcus aureus ATCC 33591 (resistant to methicillin); format: functional
[5] = Percent lysis of human erythrocytes after exposed to test compound was measured as hemolysis; format: functional
Staphylococcus aureus [6] = experiment: Effect on bacterial membrane integrity was determined by using SYTO9 green fluorescent […]; format: functional, Bacteria
Method in brief: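 Incubated 15 min at 37 °C with agitation, then resuspended to OD600 ~0.4 and stained with BacLight (SYTO-9/propidium iodide) 15 min dark. Excitation 485 nm, emission 530/630 nm; green/red ratio normalized to untreated control.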

Staphylococcus aureus [7] = experiment: Minimum inhibitory concentration against Staphylococcus aureus ATCC 33591 (resistant to methicillin); NA=not active; format: functional, organism-based
Enterococcus faecium [8] = experiment: Minimum inhibitory concentration against Enterococcus faecium […]; NA=not active; format: functional, organism-based; method in brief: as §1
Enterococcus faecium [9] = experiment: Minimum inhibitory concentration against Enterococcus faecium 17501 (vancomycin-resistant clinical isolate); NA=not active; format: functional, organism-based
Escherichia coli [10] = experiment: Minimum inhibitory concentration against Escherichia coli ATCC 25922; NA=not active; format: functional, organism-based

Cc1cc(C)cc(-c2ccc(OCCN(C)C)c(/C=C/C(=O)c3ccccc3NCCN(C)C)c2)c1
MIC (Enterococcus faecium [1]): 10 µM (≈ 4.86 µg/mL) | MIC (Escherichia coli [2]): 10 µM (≈ 4.86 µg/mL) | MIC (Enterococcus faecium [3]): 10 µM (≈ 4.86 µg/mL) | MIC (Staphylococcus aureus [4]): 10 µM (≈ 4.86 µg/mL)

Cc1cc(C)cc(-c2ccc(N(C)CCN(C)C)c(/C=C/C(=O)c3cccc(NCCN(C)C)c3)c2)c1
MIC (Enterococcus faecium [1]): 10 µM (≈ 4.99 µg/mL) | MIC (Escherichia coli [2]): 20 µM (≈ 9.97 µg/mL) | MIC (Enterococcus faecium [3]): 10 µM (≈ 4.99 µg/mL) | MIC (Staphylococcus aureus [4]): 10 µM (≈ 4.99 µg/mL)

Cc1cc(C)cc(-c2ccc(N3CCN(C)CC3)c(/C=C/C(=O)c3cccc(NCCN(C)C)c3)c2)c1
MIC (Enterococcus faecium [1]): 5 µM (≈ 2.48 µg/mL) | MIC (Escherichia coli [2]): 10 µM (≈ 4.97 µg/mL) | MIC (Enterococcus faecium [3]): 5 µM (≈ 2.48 µg/mL) | MIC (Staphylococcus aureus [4]): 5 µM (≈ 2.48 µg/mL)

CN(C)CCNc1ccccc1C(=O)/C=C/c1ccc(Cl)cc1Cl
MIC (Enterococcus faecium [1]): 40 µM (≈ 14.5 µg/mL) | MIC (Enterococcus faecium [3]): 75 µM (≈ 27.2 µg/mL) | MIC (Staphylococcus aureus [4]): 40 µM (≈ 14.5 µg/mL)

Cc1cc(C)cc(-c2ccc(OCCN(C)C)c(/C=C/C(=O)c3cccc(OCCN(C)C)c3)c2)c1
MIC (Enterococcus faecium [1]): 10 µM (≈ 4.87 µg/mL) | MIC (Escherichia coli [2]): 20 µM (≈ 9.73 µg/mL) | MIC (Enterococcus faecium [3]): 10 µM (≈ 4.87 µg/mL) | MIC (Staphylococcus aureus [4]): 5 µM (≈ 2.43 µg/mL)

Cc1cc(C)cc(-c2ccc(N3CCNCC3)c(/C=C/C(=O)c3cccc(NCCN(C)C)c3)c2)c1
MIC (Enterococcus faecium [1]): 5 µM (≈ 2.41 µg/mL) | MIC (Escherichia coli [2]): 5 µM (≈ 2.41 µg/mL) | MIC (Enterococcus faecium [3]): 5 µM (≈ 2.41 µg/mL) | Hemolysis [5]: 0% | Membrane integrity (Staphylococcus aureus [6]): 3% | MIC (Staphylococcus aureus [4]): 2 µM (≈ 0.965 µg/mL)

C[N+](C)(C)CCOc1ccc(C(=O)/C=C/c2ccc(Cl)cc2Cl)cc1
MIC (Staphylococcus aureus [4]): 40 µM

COc1ccc(C(=O)/C=C/c2cc(-c3cc(C)cc(C)c3)ccc2OCCN(C)C)cc1CN(C)C
MIC (Enterococcus faecium [1]): 20 µM (≈ 9.73 µg/mL) | MIC (Escherichia coli [2]): 40 µM (≈ 19.5 µg/mL) | MIC (Enterococcus faecium [3]): 20 µM (≈ 9.73 µg/mL) | MIC (Staphylococcus aureus [4]): 20 µM (≈ 9.73 µg/mL)

COc1ccc(C(=O)/C=C/c2cc(-c3ccc(C(F)(F)F)cc3)ccc2N2CCN(C)CC2)c(F)c1
MIC (Staphylococcus aureus [7]): inactive | MIC (Enterococcus faecium [8]): inactive | MIC (Enterococcus faecium [9]): inactive

COc1ccc(C(=O)/C=C/c2cc(-c3ccccc3OC)ccc2N2CCN(C)CC2)c(F)c1
MIC (Enterococcus faecium [1]): 10 µM (≈ 4.61 µg/mL) | MIC (Enterococcus faecium [3]): 20 µM (≈ 9.21 µg/mL) | Hemolysis [5]: 80% | Membrane integrity (Staphylococcus aureus [6]): 0% | MIC (Staphylococcus aureus [4]): 10 µM (≈ 4.61 µg/mL)

CN(C)CCNc1cccc(C(=O)/C=C/c2ccc(N3CCN(C)CC3)c(-c3ccccc3)c2)c1
MIC (Enterococcus faecium [1]): 75 µM (≈ 35.1 µg/mL) | MIC (Escherichia coli [10]): inactive | MIC (Enterococcus faecium [3]): 150 µM (≈ 70.3 µg/mL) | MIC (Staphylococcus aureus [4]): 75 µM (≈ 35.1 µg/mL)

COc1ccc(C(=O)/C=C/c2cc(-c3ccccc3OC)ccc2N2CC[N+](C)(C)CC2)c(F)c1
MIC (Staphylococcus aureus [4]): 10 µM

COc1ccc(C(=O)/C=C/c2cc(-c3ccccc3)ccc2CN(C)C)c(F)c1
MIC (Enterococcus faecium [1]): 150 µM (≈ 58.4 µg/mL) | MIC (Enterococcus faecium [3]): 150 µM (≈ 58.4 µg/mL) | MIC (Staphylococcus aureus [4]): 150 µM (≈ 58.4 µg/mL)

COc1ccc(C(=O)/C=C/c2cc(-c3ccccc3OC)ccc2N2CCN(C(C)=O)CC2)c(F)c1
MIC (Staphylococcus aureus [7]): inactive | MIC (Enterococcus faecium [8]): inactive | MIC (Enterococcus faecium [9]): inactive

CN(C)CCNc1ccc(C(=O)/C=C/c2cccc(Oc3ccccc3)c2)cc1
MIC (Enterococcus faecium [1]): 20 µM (≈ 7.73 µg/mL) | MIC (Enterococcus faecium [3]): 5 µM (≈ 1.93 µg/mL) | MIC (Staphylococcus aureus [4]): 20 µM (≈ 7.73 µg/mL)

CN(C)Cc1ccc(C(=O)/C=C/c2ccc(Cl)cc2Cl)cc1
MIC (Enterococcus faecium [1]): 40 µM (≈ 13.4 µg/mL) | MIC (Enterococcus faecium [3]): 75 µM (≈ 25.1 µg/mL) | MIC (Staphylococcus aureus [4]): 40 µM (≈ 13.4 µg/mL)

C=CC(C)(C)c1cc(/C=C/C(=O)c2ccc(O)cc2)c(OC)cc1O [LICOAGROCHACONE A]
MIC (Enterococcus faecium [1]): 40 µM (≈ 13.5 µg/mL) | MIC (Enterococcus faecium [3]): 75 µM (≈ 25.4 µg/mL) | Hemolysis [5]: 100% | Membrane integrity (Staphylococcus aureus [6]): 0% | MIC (Staphylococcus aureus [4]): 40 µM (≈ 13.5 µg/mL)

CN(C)CCNc1ccc(C(=O)/C=C/c2ccc(Cl)cc2Cl)cc1
MIC (Enterococcus faecium [1]): 40 µM (≈ 14.5 µg/mL) | MIC (Enterococcus faecium [3]): 40 µM (≈ 14.5 µg/mL) | MIC (Staphylococcus aureus [4]): 40 µM (≈ 14.5 µg/mL)

Cc1cc(C)cc(-c2ccc(OCCN(C)C)c(/C=C/C(=O)c3ccccc3CN(C)C)c2)c1
MIC (Enterococcus faecium [1]): 10 µM (≈ 4.57 µg/mL) | MIC (Escherichia coli [2]): 75 µM (≈ 34.2 µg/mL) | MIC (Enterococcus faecium [3]): 5 µM (≈ 2.28 µg/mL) | MIC (Staphylococcus aureus [4]): 10 µM (≈ 4.57 µg/mL)

COc1ccc(C(=O)/C=C/c2cc(-c3cc(C)cc(C)c3)ccc2OCCN(C)C)c(CN(C)C)c1
MIC (Enterococcus faecium [1]): 5 µM (≈ 2.43 µg/mL) | MIC (Escherichia coli [2]): 75 µM (≈ 36.5 µg/mL) | MIC (Enterococcus faecium [3]): 5 µM (≈ 2.43 µg/mL) | Hemolysis [5]: <1% | Membrane integrity (Staphylococcus aureus [6]): 2% | MIC (Staphylococcus aureus [4]): 5 µM (≈ 2.43 µg/mL)

COc1ccc(C(=O)/C=C/c2ccccc2OCCN(C)C)c(F)c1
MIC (Enterococcus faecium [1]): 300 µM (≈ 103 µg/mL) | MIC (Enterococcus faecium [3]): 300 µM (≈ 103 µg/mL) | MIC (Staphylococcus aureus [4]): 300 µM (≈ 103 µg/mL)

CN(C)CCNc1cccc(C(=O)/C=C/c2ccc(Cl)cc2Cl)c1
MIC (Enterococcus faecium [1]): 40 µM (≈ 14.5 µg/mL) | MIC (Enterococcus faecium [3]): 40 µM (≈ 14.5 µg/mL) | MIC (Staphylococcus aureus [4]): 40 µM (≈ 14.5 µg/mL)

CN(C)CCNc1ccc(/C=C/C(=O)c2ccc(Oc3ccccc3)cc2)cc1
MIC (Enterococcus faecium [1]): 20 µM (≈ 7.73 µg/mL) | MIC (Enterococcus faecium [3]): 10 µM (≈ 3.86 µg/mL) | MIC (Staphylococcus aureus [4]): 20 µM (≈ 7.73 µg/mL)

COc1ccc(C(=O)/C=C/c2cc(-c3cc(C)cc(C)c3)ccc2OCC[N+](C)(C)C)c(C[N+](C)(C)C)c1
MIC (Staphylococcus aureus [4]): 10 µM

Cc1cc(C)cc(-c2ccc(OCCN(C)C)c(/C=C/C(=O)c3ccc(NCCN(C)C)cc3)c2)c1
MIC (Enterococcus faecium [1]): 10 µM (≈ 4.86 µg/mL) | MIC (Escherichia coli [2]): 20 µM (≈ 9.71 µg/mL) | MIC (Enterococcus faecium [3]): 20 µM (≈ 9.71 µg/mL) | MIC (Staphylococcus aureus [4]): 10 µM (≈ 4.86 µg/mL)

COc1ccc(C(=O)/C=C/c2cc(-c3cc(C)cc(C)c3)ccc2OCCN(C)C)c(F)c1
MIC (Enterococcus faecium [1]): 5 µM (≈ 2.24 µg/mL) | MIC (Enterococcus faecium [3]): 5 µM (≈ 2.24 µg/mL) | MIC (Staphylococcus aureus [4]): 5 µM (≈ 2.24 µg/mL)

Cc1cc(C)cc(-c2ccc(OCCN(C)C)c(/C=C/C(=O)c3cccc(N)c3)c2)c1
MIC (Enterococcus faecium [1]): 10 µM (≈ 4.15 µg/mL) | MIC (Escherichia coli [10]): inactive | MIC (Enterococcus faecium [3]): 10 µM (≈ 4.15 µg/mL) | MIC (Staphylococcus aureus [4]): 10 µM (≈ 4.15 µg/mL)
